Measurements reported in ChEMBL document CHEMBL3612020.

Assays:
[1] = biological target: T1, D-amino-acid oxidase (Homo sapiens, UniProt P14920); assay: Inhibition of recombinant human DAAO expressed in HEK cells using D-serine as substrate assessed as formation of alpha-keto acid, ammonia, […] after 20 mins by horseradish peroxidase/o-phenylenediamine-based assay; set-up: species or system HEK293
Summary of the method: (§1)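 Human DAAO from HEK cells: lysate in 50 mM Tris pH 8.5 with 100 µM FAD, sonicated, then ion-exchange purified with a 0–0.5 M NaCl gradient. […] Enzyme set to give 2.0 mOD/min uninhibited. Rate read as absorbance change at 411 nm. Mean ± SD of ≥4 experiments in most cases.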

[2] = biological target: T1, D-amino-acid oxidase; assay: Inhibition of DAAO (unknown origin); summary of the method: as §1
[3] = Volume of distribution in CD1 mouse at 10 mg/kg, iv; type: ADME, organism-based; conditions: in vivo
Summary of the method: (§2)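 Male CD1 mice, n = 3 per time point, dosed iv or po. About 1 mL blood taken by cardiac puncture into heparinized tubes, kept on wet ice, centrifuged 10 min at 800 g, 4 °C. Plasma stored at −80 °C; drug levels measured by HPLC–QTOF-MS.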

[4] = AUClast in CD1 mouse at 30 mg/kg, po; type: ADME, organism-based; set-up: dose 30 mg/kg, route oral, time 0 - last; conditions: in vivo; summary of the method: as §2
[5] = Metabolic stability in mouse liver microsomes assessed as compound remaining at 5 uM after 60 mins by LC/MS/MS analysis in presence of NADPH; type: ADME; conditions: 1 h
Summary of the method: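 Mouse liver microsomes (0.5 mg/mL) with 5 µM test compound in 100 mM potassium phosphate pH 7.4 plus NADPH regenerating system (1.3 mM NADPH). Reaction started with microsomes, run in duplicate for 60 min, quenched with cold acetonitrile containing internal standard. Parent quantified by LC/MS/MS; cofactor-free controls included.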

[6] = Tmax in CD1 mouse at 30 mg/kg, po; type: ADME, organism-based; conditions: in vivo; summary of the method: as §2
[7] = system: Mus musculus; assay: Dose normalized AUClast in CD1 mouse at 10 mg/kg, iv; type: ADME, organism-based; conditions: in vivo; summary of the method: as §2
[8] = Terminal half life in CD1 mouse at 10 mg/kg, iv; type: ADME, organism-based; conditions: in vivo, read-out: beta t1/2 (converted); summary of the method: as §2
[9] = Cmax in CD1 mouse at 30 mg/kg, po; type: ADME, organism-based; set-up: dose 30 mg/kg, route oral; conditions: in vivo; summary of the method: as §2
[10] = Metabolic stability in mouse liver microsomes assessed as compound remaining at 5 uM after 60 mins by LC/MS/MS analysis in presence of UDPGA; type: ADME; conditions: 1 h
Summary of the method: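 Glucuronidation in mouse liver microsomes (0.5 mg/mL): 50 mM Tris-HCl pH 7.5, 8 mM MgCl2, 25 µg/mL alamethicin, pre-incubated at 37 °C. Started with 2 mM UDPGA (final), in duplicate, for 60 min. Quenched with cold acetonitrile plus internal standard; LC/MS/MS read-out, with cofactor-free controls.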

T1 sequence (P14920 whole entry): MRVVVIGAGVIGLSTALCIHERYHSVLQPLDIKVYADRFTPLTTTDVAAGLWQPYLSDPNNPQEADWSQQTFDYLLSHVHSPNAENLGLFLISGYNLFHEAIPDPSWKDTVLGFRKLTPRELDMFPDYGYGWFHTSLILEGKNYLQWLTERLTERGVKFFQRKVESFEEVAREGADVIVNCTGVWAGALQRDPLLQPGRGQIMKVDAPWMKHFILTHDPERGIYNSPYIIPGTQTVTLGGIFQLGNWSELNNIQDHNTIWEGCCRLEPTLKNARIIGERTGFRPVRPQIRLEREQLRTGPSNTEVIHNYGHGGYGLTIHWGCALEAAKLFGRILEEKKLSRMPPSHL

O=c1[nH]c(=O)n(CCc2cccc(C(F)(F)F)c2)nc1O showed an IC50 [1] of 100 nM.

Work on CO/N=C(\C(=O)N[C@@H]1C(=O)N2C(C(=O)O)=C(CSc3nc(=O)c(=O)[nH]n3C)CS[C@H]12)c1csc(N)n1 [CEFTRIAXONE] yielded an IC50 [2] of 10 µM.

With COc1cccc(CCn2nc(O)c(=O)[nH]c2=O)c1 the IC50 [1] was 120 nM.

Work on O=c1[nH]c(=O)n(CCc2ccc(O)cc2)nc1O yielded an IC50 [1] of 110 nM.

O=C(Cn1nc(O)c(=O)[nH]c1=O)c1ccccc1 gave an IC50 [1] of 850 nM.

With O=c1[nH]nc(CCc2cc(F)cc(F)c2)cc1O the Vd [3] was 0.5 L/kg, the AUC(0-t) [4] was 3900 ng·h/mL and the Stability [5] was 92%. For the same compound, the Tmax [6] was 15 min, the AUClast/dose [7] was 12.7 µg·h/mL and the half-life [8] was 12 min. The Cmax [9] was 6600 ng/mL.

Work on O=c1[nH]c(=O)n(Cc2ccc3ccccc3c2)nc1O yielded an IC50 [1] of 220 nM.

Work on CC(Cn1nc(O)c(=O)[nH]c1=O)c1ccccc1 (stereo not given) yielded an IC50 [1] of 3300 nM.

In the case of O=c1[nH]c(=O)n(CC(O)c2ccccc2)nc1O (stereo not given), the IC50 [1] is reported as 470 nM.

Compound O=c1[nH]c(=O)n(CCc2ccccn2)nc1O has an IC50 [1] of 760 nM.

O=c1[nH]c(=O)n(CCCc2ccccc2)nc1O showed an IC50 [1] of 1700 nM.

Work on Cc1cccc(CCn2nc(O)c(=O)[nH]c2=O)c1 yielded an IC50 [1] of 70 nM.

With O=c1[nH]c(=O)n(CCc2ccc(Oc3ccccc3)cc2)nc1O the IC50 [1] was 80 nM.

For O=c1[nH]c(=O)n(CCc2ccccc2)nc1O, the IC50 [1] was 70 nM, the Stability [10] was “>= 99%” and the Stability [5] was “>= 99%”.

In the case of O=c1[nH]c(=O)n(-c2ccccc2)nc1O, the IC50 [1] is reported as over 100000 nM.

In the case of O=c1[nH]c(=O)n(CCc2cccc(Oc3ccccc3)c2)nc1O, the IC50 [1] is reported as 240 nM.

With O=c1[nH]c(=O)n(CCn2cccn2)nc1O the IC50 [1] was 330 nM.
